Common to all, as to format: functional
The test system of experiment [1] is Mus musculus. In words: Anticonvulsant activity in ip dosed mouse assessed as protection against maximal electroshock-induced epileptic seizures after 4 hrs. The following applies: read-out: MED. In outline: (§1)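 Mice (20–40 g), groups of six to ten; i.p. doses 30, 100 and 300 mg/kg; tested at 0.5 and 4 h. Stimulus 50 mA, 60 Hz, 0.2 s via corneal electrodes primed with anaesthetic electrolyte; abolition of hindlimb tonic extension scored as protection. Value is the minimal dose protecting at least 50% of animals.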

In experiment [2] the test system is Mus musculus. In words: Anticonvulsant activity in ip dosed mouse assessed as protection against maximal electroshock-induced epileptic seizures after 0.5 hrs. The following applies: read-out: MED. Put shortly:
as §1
On the technique in general: In the maximal electroshock model the usual endpoint is tonic extension of the hind limbs.

Experiment [3] has as its system Rattus norvegicus. In words: Antiinflammatory activity in Wistar rat assessed as inhibition of carrageenan-induced paw edema at 20 mg/kg administered 30 mins prior to carrageenan-challenge measured after 3 hrs by plethysmographic analysis relative to control. In outline: (§2)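 Male or female Wistar rats (100–150 g), five per group, fasted overnight; 20 mg/kg given by stomach tube in 5 mL water. 30 min later 0.05 mL 1% carrageenan s.c. into left hind paw plantar side; paw volume by mercury plethysmography at 0, 30, 60, 120, 180 min; percent inhibition versus control, one-way ANOVA with Dunnett's test.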

Experiment [4] relates to Rattus norvegicus. Description: Antiinflammatory activity in Wistar rat assessed as inhibition of carrageenan-induced paw edema at 20 mg/kg administered 30 mins prior to carrageenan-challenge measured after 2 hrs by plethysmographic analysis relative to control. In outline:
as §2
(In general: In the carrageenan paw model, swelling and tenderness develop within hours.)

Experiment [5] deals with Rattus norvegicus. Description: Antiinflammatory activity in Wistar rat assessed as inhibition of carrageenan-induced paw edema at 20 mg/kg administered 30 mins prior to carrageenan-challenge measured after 1 hr by plethysmographic analysis relative to control. In outline:
as §2

Experiment [6] relates to Rattus norvegicus. In words: Antiinflammatory activity in Wistar rat assessed as inhibition of carrageenan-induced paw edema at 20 mg/kg administered 30 mins prior to carrageenan-challenge measured after 30 mins by plethysmographic analysis relative to control. Put shortly: as §2

As a reminder, the inhibition in vivo is the share of the control response that was lost under treatment.

For the compound `O=C1NC(=O)C(c2ccccc2)(c2ccccc2)N1` [PHENYTOIN], the minimal effective dose in experiment [1] and in experiment [2] was 30 mg/kg each time.

Take `O=C(O)Cc1ccccc1Nc1c(Cl)cccc1Cl` [DICLOFENAC SODIUM]: the inhibition in vivo at 20 mg/kg amounted to 65.3% in experiment [3], 61.1% in experiment [4], 41% in experiment [5] and 16.7% in experiment [6].

Values taken from ChEMBL document CHEMBL3085761, “Synthesis, anticonvulsant and anti-inflammatory studies of new 1,4-dihydropyridin-4-yl-phenoxyacetohydrazones” (Eur J Med Chem, 2013).
